Data reported in ChEMBL document CHEMBL1154901, “Quassidines A-D, bis-beta-carboline alkaloids from the stems of Picrasma quassioides” (J Nat Prod, 2010).

Tests used:
[1] = tested on: RAW264.7; experiment: Antiinflammatory activity in mouse RAW264.7 cells assessed as inhibition of LPS-induced TNFalpha production by ELISA; format: functional, cell-based
Summary of the method: (§1)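 RAW 264.7 cells in RPMI 1640, seeded at 5 × 10^5 cells/mL and cultured 1 h. Compound in DMSO was co-added with LPS (final 1 µg/mL). After 6 h culture, supernatant TNF-α and IL-6 were quantified with mouse ELISA kits. LPS-only and DMSO-only (no LPS) wells served as references.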

[2] = tested on: RAW264.7; experiment: Antiinflammatory activity in mouse RAW264.7 cells assessed as inhibition of LPS-induced IL-6 production by ELISA; format: functional, cell-based; summary of the method: as §1
[3] = tested on: RAW264.7; experiment: Antiinflammatory activity in mouse RAW264.7 assessed as inhibition LPS-induced nitric oxide production cells after 24 hrs; format: functional, cell-based; conditions: RAW264.7, 24 h
Summary of the method: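 RAW 264.7 cells in RPMI 1640 with 10% heat-inactivated FBS, seeded at 5 × 10^5 cells/mL and cultured 1 h. Compound in DMSO was added at various concentrations together with LPS (final 1 µg/mL), then incubated 24 h. Supernatant nitrite was measured with Griess reagent (1% sulfanilamide in 5% H3PO4 plus 0.1% naphthylethylene diamine) at 540 nm. Inhibitory rate versus LPS-only wells.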

[4] = tested on: RAW264.7; experiment: Cytotoxicity against mouse RAW264.7 cells after 24 hrs by MTT assay; format: cell-based; conditions: raw264.7, 24 h
Summary of the method: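 RAW 264.7 macrophages seeded at 5 × 10^5 cells/mL in RPMI 1640 with 10% FBS. Compound in DMSO was added with LPS 1 µg/mL. Viability was read by MTT mitochondrial reduction colorimetric assay after 24 h exposure.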

Structure (SMILES)	IC50 [1] [µM]	IC50 [2] [µM]	IC50 [3] [µM]	Activity [4]
COc1cccc2c1[nH]c1c(CCC(OC)C(=O)c3nccc4c3[nH]c3ccccc34)ncc(OC)c12 (configuration not stated) [PICRASIDINE C]	> 100	> 100	89.9	–
COc1cccc2c1[nH]c1c(CCC(O)c3nccc4c3[nH]c3ccccc34)ncc(OC)c12 (configuration not stated) [QUASSIDINE B]	–	–	–	Toxic
COc1cnc(CCC(O)c2nccc3c2[nH]c2ccccc23)c2[nH]c3ccccc3c12 (configuration not stated) [QUASSIDINE C]	–	–	–	Toxic

More lines, main results first:

IC50 [1] [µM]	IC50 [2] [µM]	IC50 [3] [µM]	Structure (SMILES)	Activity [4]
85.6	–	–	C[C@]12CCC(=O)C=C1CC[C@@H]1[C@@H]2[C@@H](O)C[C@@]2(C)[C@H]1CC[C@]2(O)C(=O)CO [HYDROCORTISONE]	–
88.4	> 100	89.4	COc1cccc2c1[nH]c1c([C@@H]3CC[C@H]3c3ncc(OC)c4c3[nH]c3ccccc34)ncc(OC)c12 [QUASSIDINE A]	–
> 100	> 100	> 100	COc1cccc2c1[nH]c1c(CCC(OC)c3nccc4c3[nH]c3ccccc34)ncc(OC)c12 (configuration not stated) [QUASSIDINE D]	–
